ChEMBL document CHEMBL1687778, “Genetic determinants involved in the susceptibility of Pseudomonas aeruginosa to beta-lactam antibiotics” (2010)
≈ marks a conversion by molar mass, not a printed value.

Experiments:
Pseudomonas aeruginosa [1] = assay: Antimicrobial activity against Pseudomonas aeruginosa PA14 PA3050 harboring pyrD mutant gene by Etest method; assay type: functional
Summary of the method: (§1)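 Overnight LB cultures (37°C) diluted in sterile 0.85% NaCl to about 1 × 10^7 CFU/ml. 100 µl spread on Mueller-Hinton agar, one Etest strip per plate, 18 h at 37°C. Ceftazidime, imipenem and meropenem tested. Wild-type PA14 plate included in each set. Each mutant verified in triplicate.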

[2] = test system: Pseudomonas aeruginosa PA14; assay: Activity of Beta-lactamase in Pseudomonas aeruginosa PA14 PA4109 harboring ampR mutant gene assessed as nitrocefin hydrolysis per mg of protein by spectrophotometry
Summary of the method: (§2)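 Cells grown to OD600 1.0, pelleted and resuspended in 0.1 M KH2PO4-Na2HPO4 pH 7.0. Crude extract made by two freeze-thaw cycles plus sonication on ice. β-Lactamase read as absorbance change at 485 nm with 50 µM nitrocefin in the same pH 7.0 phosphate buffer. Extract protein measured by BCA against a bovine serum albumin standard.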

Pseudomonas aeruginosa [3] = assay: Antimicrobial activity against Pseudomonas aeruginosa PA14 PA0958 harboring oprD mutant gene by Etest method; assay type: functional; summary of the method: as §1
[4] = test system: Pseudomonas aeruginosa PA14; assay: Activity of Beta-lactamase in Pseudomonas aeruginosa PA14 PA4020 harboring mpl mutant gene assessed as nitrocefin hydrolysis per mg of protein by spectrophotometry; summary of the method: as §2
Pseudomonas aeruginosa [5] = assay: Antimicrobial activity against Pseudomonas aeruginosa PA14 PA14_43090 harboring mutation in hypothetical protein by Etest method; assay type: functional; summary of the method: as §1
Pseudomonas aeruginosa [6] = assay: Antimicrobial activity against Pseudomonas aeruginosa PA14 PA0011 harboring mutation in putative 2-OH-lauroyltransferase by Etest method; assay type: functional; summary of the method: as §1
[7] = test system: Pseudomonas aeruginosa PAO1; assay: Activity of Beta-lactamase in Pseudomonas aeruginosa PAO1 PA3047 harboring dacB mutant gene assessed as nitrocefin hydrolysis per mg of protein by spectrophotometry; summary of the method: as §2
Pseudomonas aeruginosa [8] = assay: Antimicrobial activity against Pseudomonas aeruginosa PA14 PA14_23430 harboring mutation in putative heparinase by Etest method; assay type: functional; summary of the method: as §1
Pseudomonas aeruginosa [9] = assay: Antimicrobial activity against Pseudomonas aeruginosa PA14 PA3262 harboring fklB mutant gene by Etest method; assay type: functional
Summary of the method: (§3)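 Etest MIC. Overnight LB cultures at 37°C were diluted in sterile 0.85% NaCl to about 1 × 10^7 CFU/ml. 100 µl was spread on Mueller-Hinton agar, one strip was placed per plate, and plates were incubated at 37°C for 18 h. Equal cell numbers were seeded per plate, and results were verified in triplicate. PA14 wild type was included in each set as a susceptibility control.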

Pseudomonas aeruginosa [10] = assay: Antimicrobial activity against Pseudomonas aeruginosa PA14 PA3704 harboring wspE mutant gene by Etest method; assay type: functional; summary of the method: as §3
Pseudomonas aeruginosa [11] = assay: Antimicrobial activity against Pseudomonas aeruginosa PA14 PA0770 harboring rnc mutant gene by Etest method; assay type: functional; summary of the method: as §1
Pseudomonas aeruginosa [12] = assay: Antimicrobial activity against Pseudomonas aeruginosa PA14 PA2615 harboring ftsK mutant gene by Etest method; assay type: functional; summary of the method: as §1
Pseudomonas aeruginosa [13] = assay: Antimicrobial activity against Pseudomonas aeruginosa PA14 PA4109 harboring ampR mutant gene by Etest method; assay type: functional; summary of the method: as §3
Pseudomonas aeruginosa [14] = assay: Antimicrobial activity against Pseudomonas aeruginosa PA14 PA4745 harboring nusA mutant gene by Etest method; assay type: functional; summary of the method: as §3
Pseudomonas aeruginosa [15] = assay: Antimicrobial activity against Pseudomonas aeruginosa PA14 PA3141 harboring wbpM mutant gene by Etest method; assay type: functional; summary of the method: as §1
Pseudomonas aeruginosa [16] = assay: Antimicrobial activity against Pseudomonas aeruginosa PA14 PA3589 harboring mutation in acetyl-coenzyme A (CoA) acetyltransferase (thiolase) by Etest method; assay type: functional; summary of the method: as §3
Pseudomonas aeruginosa [17] = assay: Antimicrobial activity against Pseudomonas aeruginosa PA14 PA14_59780 harboring rcsC mutant gene by Etest method; assay type: functional; summary of the method: as §1
Pseudomonas aeruginosa [18] = assay: Antimicrobial activity against Pseudomonas aeruginosa PA14 PA1195 harboring mutation in putative dimethylarginine dimethylaminohydrolase by Etest method; assay type: functional; summary of the method: as §1
Pseudomonas aeruginosa [19] = assay: Antimicrobial activity against Pseudomonas aeruginosa PA14 PA4393 harboring mutation in putative permease by Etest method; assay type: functional; summary of the method: as §3
Pseudomonas aeruginosa [20] = assay: Antimicrobial activity against Pseudomonas aeruginosa PA14 PA5001 harboring mutation in putative glycosyl-transferase by broth microdilution method relative to wild type
Pseudomonas aeruginosa [21] = assay: Antimicrobial activity against Pseudomonas aeruginosa PA14 PA5001 harboring mutation in conserved hypothetical protein by Etest method; assay type: functional; summary of the method: as §3
[22] = test system: Pseudomonas aeruginosa PA14; assay: Activity of Beta-lactamase in Pseudomonas aeruginosa PA14 PA4020 harboring complemented mpl mutant gene assessed as nitrocefin hydrolysis per mg of protein by spectrophotometry; summary of the method: as §2
Pseudomonas aeruginosa [23] = assay: Antimicrobial activity against Pseudomonas aeruginosa PA14 PA5038 harboring aroB mutant gene by Etest method; assay type: functional; summary of the method: as §3
[24] = test system: Pseudomonas aeruginosa PAO1; assay: Activity of wild type Pseudomonas aeruginosa PAO1 Beta-lactamase assessed as nitrocefin hydrolysis per mg of protein by spectrophotometry; summary of the method: as §2
Pseudomonas aeruginosa [25] = assay: Antimicrobial activity against Pseudomonas aeruginosa PA14 PA4550 harboring fimU mutant gene by Etest method; assay type: functional; summary of the method: as §3
Pseudomonas aeruginosa [26] = assay: Antimicrobial activity against Pseudomonas aeruginosa PA14 PA1348 harboring mutation in conserved hypothetical protein by Etest method; assay type: functional; summary of the method: as §1
Pseudomonas aeruginosa [27] = assay: Antimicrobial activity against Pseudomonas aeruginosa PA14 PA0402 harboring pyrB mutant gene by Etest method; assay type: functional; summary of the method: as §1
Pseudomonas aeruginosa [28] = assay: Antimicrobial activity against Pseudomonas aeruginosa PA14 PA3620 harboring mutS mutant gene by Etest method; assay type: functional; summary of the method: as §3
Pseudomonas aeruginosa [29] = assay: Antimicrobial activity against Pseudomonas aeruginosa PA14 PA2797 harboring mutation in putative anti-anti-sigma factor by Etest method; assay type: functional; summary of the method: as §1
Pseudomonas aeruginosa [30] = assay: Antimicrobial activity against Pseudomonas aeruginosa PA14 PA3433 harboring mutation in putative transcriptional regulator, LysR family by Etest method; assay type: functional; summary of the method: as §3
Pseudomonas aeruginosa [31] = assay: Antimicrobial activity against Pseudomonas aeruginosa PA14 PA3259 harboring mutation in conserved hypothetical protein by Etest method; assay type: functional; summary of the method: as §3
Pseudomonas aeruginosa [32] = assay: Antimicrobial activity against Pseudomonas aeruginosa PA14 PA14_06490 harboring mutation in hypothetical protein by Etest method; assay type: functional; summary of the method: as §1
Pseudomonas aeruginosa [33] = assay: Antimicrobial activity against Pseudomonas aeruginosa PA14 PA4748 harboring tpiA mutant gene by Etest method; assay type: functional; summary of the method: as §3
[34] = test system: Pseudomonas aeruginosa PAO1; assay: Activity of Beta-lactamase in Pseudomonas aeruginosa PAO1 PA4020 harboring mpl mutant gene assessed as nitrocefin hydrolysis per mg of protein by spectrophotometry; summary of the method: as §2
Pseudomonas aeruginosa [35] = assay: Antimicrobial activity against Pseudomonas aeruginosa PA14 PA3667 harboring mutation in putative cysteine sulfinate desulfinase by Etest method; assay type: functional; summary of the method: as §3
Pseudomonas aeruginosa [36] = assay: Antimicrobial activity against Pseudomonas aeruginosa PA14 PA3520 harboring mutation in putative periplasmic metal-binding protein by Etest method; assay type: functional; summary of the method: as §3
Pseudomonas aeruginosa [37] = assay: Antimicrobial activity against Pseudomonas aeruginosa PA14 PA5443 harboring uvrD mutant gene by Etest method; assay type: functional; summary of the method: as §3
Pseudomonas aeruginosa [38] = assay: Antimicrobial activity against Pseudomonas aeruginosa PA14 PA3649 harboring mutation in putative membrane-associated zinc metalloprotease by Etest method; assay type: functional; summary of the method: as §3

CC(C)(O/N=C(\C(=O)N[C@@H]1C(=O)N2C(C(=O)[O-])=C(C[n+]3ccccc3)CS[C@H]12)c1csc(N)n1)C(=O)O [CEFTAZIDIME]
MIC (Pseudomonas aeruginosa [1]): 0.5 µg/mL (≈ 0.915 µM)
Activity [2]: 257 nmol/min
MIC (Pseudomonas aeruginosa [3]): 0.75 µg/mL (≈ 1.37 µM)
Activity [4]: 96 nmol/min
MIC (Pseudomonas aeruginosa [5]): 2 µg/mL (≈ 3.66 µM)
MIC (Pseudomonas aeruginosa [6]): 0.38 µg/mL (≈ 0.695 µM)
Activity [7]: 274 nmol/min
MIC (Pseudomonas aeruginosa [8]): 2 µg/mL (≈ 3.66 µM)
MIC (Pseudomonas aeruginosa [9]): 0.75 µg/mL (≈ 1.37 µM)
MIC (Pseudomonas aeruginosa [10]): 2 µg/mL (≈ 3.66 µM)
MIC (Pseudomonas aeruginosa [11]): 0.5 µg/mL (≈ 0.915 µM)
MIC (Pseudomonas aeruginosa [12]): 0.25 µg/mL (≈ 0.457 µM)
MIC (Pseudomonas aeruginosa [13]): 4 µg/mL (≈ 7.32 µM)
MIC (Pseudomonas aeruginosa [14]): 0.75 µg/mL (≈ 1.37 µM)
MIC (Pseudomonas aeruginosa [15]): 2 µg/mL (≈ 3.66 µM)
MIC (Pseudomonas aeruginosa [16]): 2 µg/mL (≈ 3.66 µM)
MIC (Pseudomonas aeruginosa [17]): 0.38 µg/mL (≈ 0.695 µM)
MIC (Pseudomonas aeruginosa [18]): 0.5 µg/mL (≈ 0.915 µM)
MIC (Pseudomonas aeruginosa [19]): 0.75 µg/mL (≈ 1.37 µM)
fold change (FC) (Pseudomonas aeruginosa [20]): 3
MIC (Pseudomonas aeruginosa [21]): 3 µg/mL (≈ 5.49 µM)
Activity [22]: 7.3 nmol/min
MIC (Pseudomonas aeruginosa [23]): 3 µg/mL (≈ 5.49 µM)
Activity [24]: 6.9 nmol/min
MIC (Pseudomonas aeruginosa [25]): 2 µg/mL (≈ 3.66 µM)
MIC (Pseudomonas aeruginosa [26]): 1.5 µg/mL (≈ 2.74 µM)
MIC (Pseudomonas aeruginosa [27]): 0.38 µg/mL (≈ 0.695 µM)
MIC (Pseudomonas aeruginosa [28]): 2 µg/mL (≈ 3.66 µM)
MIC (Pseudomonas aeruginosa [29]): 3 µg/mL (≈ 5.49 µM)
MIC (Pseudomonas aeruginosa [30]): 0.5 µg/mL (≈ 0.915 µM)
MIC (Pseudomonas aeruginosa [31]): 1.5 µg/mL (≈ 2.74 µM)
MIC (Pseudomonas aeruginosa [32]): 2 µg/mL (≈ 3.66 µM)
MIC (Pseudomonas aeruginosa [33]): 1.5 µg/mL (≈ 2.74 µM)
Activity [34]: 168 nmol/min
MIC (Pseudomonas aeruginosa [35]): 3 µg/mL (≈ 5.49 µM)
MIC (Pseudomonas aeruginosa [36]): 1.5 µg/mL (≈ 2.74 µM)
MIC (Pseudomonas aeruginosa [37]): 1.5 µg/mL (≈ 2.74 µM)
MIC (Pseudomonas aeruginosa [38]): 0.5 µg/mL (≈ 0.915 µM)
